Data taken from ChEMBL document CHEMBL5712883, “RNA polymerase II stalling promotes nucleosome occlusion and pTEFb recruitment to drive immortalization by Epstein-Barr virus” (PLoS Pathog, 2011).
The source made the active and inactive calls. No cut-off for these calls is given here.

Experiments:
Type in all cases: cell-based
[1] = target: T1, CDK9/cyclin T1 (Homo sapiens) (UniProt O60563+P50750); assay: Inhibition of CDK9/Cyclin T1 in human Mutu-3 cells assessed as reduction in H3 histone acetylation at +34 distal EBV genome region at 500 nM incubated for 2 hrs by CHIP assay
[2] = target: T1, CDK9/cyclin T1 (Homo sapiens); assay: Inhibition of CDK9/Cyclin T1 in human Mutu-3 cells assessed as reduction in RNA pol II C-terminal domain phosphorylation on serine 5 at +295 distal EBV genome region at 500 nM incubated for 2 hrs by CHIP assay
[3] = target: T1, CDK9/cyclin T1 (Homo sapiens); assay: Inhibition of CDK9/Cyclin T1 in human Mutu-3 cells assessed as reduction in H3 histone acetylation at +1564 distal EBV genome region at 500 nM incubated for 2 hrs by CHIP assay
[4] = target: T1, CDK9/cyclin T1 (Homo sapiens); assay: Inhibition of CDK9/Cyclin T1 in human Mutu-3 cells assessed as decrease in Cp-initiated EBNA 1 transcription at 25 to 50 uM incubated for 24 hrs by Q-PCR analysis; details: dose 25-50 µM
Outline: (§1)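 Mutu III cells seeded at 5×10^5 cells/ml and given DRB or flavopiridol at the stated concentrations, with DMSO as control, for 24 hrs. cDNA was made from 10^5 cells with a cells-to-Ct SYBR kit. Q-PCR used cDNA-specific EBNA 2, EBNA 1 (YUK) or LMP1 primers, with actin as endogenous control, and was analysed by relative quantification (ddCt) against 24 hr control samples.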

[5] = target: T1, CDK9/cyclin T1 (Homo sapiens); assay: Inhibition of CDK9/Cyclin T1 in human Mutu-3 cells assessed as effect on cp-pre-initiation complex assembly at +48 distal EBV genome region at 500 nM incubated for 2 hrs by CHIP assay
[6] = target: T1, CDK9/cyclin T1 (Homo sapiens); assay: Inhibition of CDK9/Cyclin T1 in human Mutu-3 cells assessed as reduction in H3 histone acetylation at -317 distal EBV genome region at 500 nM incubated for 2 hrs by CHIP assay
[7] = target: T1, CDK9/cyclin T1 (Homo sapiens); assay: Inhibition of CDK9/Cyclin T1 in human B cell transfected with EBV assessed as reduction in RNA pol II C-terminal domain phosphorylation on serine 5 at +59014 distal EBV genome region at 500 nM incubated for 2 hrs in presence of beta-estradiol by CHIP assay
[8] = target: T1, CDK9/cyclin T1 (Homo sapiens); assay: Inhibition of CDK9/Cyclin T1 in human Mutu-3 cells assessed as reduction in RNA pol II C-terminal domain phosphorylation on serine 5 at +30896 distal EBV genome region at 500 nM incubated for 2 hrs by CHIP assay
[9] = target: T1, CDK9/cyclin T1 (Homo sapiens); assay: Inhibition of CDK9/Cyclin T1 in human Mutu-3 cells assessed as reduction in BRD4 at +2238 distal EBV genome region at 500 nM incubated for 2 hrs by CHIP assay
[10] = target: T1, CDK9/cyclin T1 (Homo sapiens); assay: Inhibition of CDK9/Cyclin T1 in human Mutu-3 cells assessed as reduction in BRD4 at +574 distal EBV genome region at 500 nM incubated for 2 hrs by CHIP assay
[11] = target: T1, CDK9/cyclin T1 (Homo sapiens); assay: Inhibition of CDK9/Cyclin T1 in human Mutu-3 cells assessed as reduction in RNA pol II C-terminal domain phosphorylation on serine 5 at +48 distal EBV genome region at 500 nM incubated for 2 hrs by CHIP assay
[12] = target: T1, CDK9/cyclin T1 (Homo sapiens); assay: Inhibition of CDK9/Cyclin T1 in human Mutu-3 cells assessed as reduction in H4 histone acetylation at +574 distal EBV genome region at 500 nM incubated for 2 hrs by CHIP assay
[13] = target: T1, CDK9/cyclin T1 (Homo sapiens); assay: Inhibition of CDK9/Cyclin T1 in human Mutu-3 cells assessed as increase in fold change pTEFb/Brd4 complex
[14] = target: T1, CDK9/cyclin T1 (Homo sapiens); assay: Inhibition of CDK9/Cyclin T1 in human Mutu-3 cells assessed as effect on cp-pre-initiation complex assembly at +38828 distal EBV genome region at 500 nM incubated for 2 hrs by CHIP assay
[15] = target: T1, CDK9/cyclin T1 (Homo sapiens); assay: Inhibition of CDK9/Cyclin T1 in human B cell transfected with EBV assessed as reduction in RNA pol II C-terminal domain phosphorylation on serine 5 at +40493 distal EBV genome region at 500 nM incubated for 2 hrs in presence of beta-estradiol by CHIP assay
[16] = target: T1, CDK9/cyclin T1 (Homo sapiens); assay: Inhibition of CDK9/Cyclin T1 in human HeLa cells stably transfected Flag-tagged CDK9 assessed as increase in fold change pTEFb/Brd4 complex at 1 mM by western analysis
[17] = target: T1, CDK9/cyclin T1 (Homo sapiens); assay: Inhibition of CDK9/Cyclin T1 in human Mutu-3 cells assessed as effect on cp-pre-initiation complex assembly at +30896 distal EBV genome region at 500 nM incubated for 2 hrs by CHIP assay
[18] = target: T1, CDK9/cyclin T1 (Homo sapiens); assay: Inhibition of CDK9/Cyclin T1 in human Mutu-3 cells assessed as reduction in BRD4 at +34 distal EBV genome region at 500 nM incubated for 2 hrs by CHIP assay
[19] = target: T1, CDK9/cyclin T1 (Homo sapiens); assay: Inhibition of CDK9/Cyclin T1 in human Mutu-3 cells assessed as effect on cp-pre-initiation complex assembly at +295 distal EBV genome region at 500 nM incubated for 2 hrs by CHIP assay
[20] = target: T1, CDK9/cyclin T1 (Homo sapiens); assay: Inhibition of CDK9/Cyclin T1 in human Mutu-3 cells assessed as reduction in H4 histone acetylation at +2238 distal EBV genome region at 500 nM incubated for 2 hrs by CHIP assay
[21] = target: T1, CDK9/cyclin T1 (Homo sapiens); assay: Inhibition of CDK9/Cyclin T1 in human B cell transfected with EBV assessed as reduction in RNA pol II C-terminal domain phosphorylation on serine 5 at +30896 distal EBV genome region at 500 nM incubated for 2 hrs in presence of beta-estradiol by CHIP assay
[22] = target: T1, CDK9/cyclin T1 (Homo sapiens); assay: Inhibition of CDK9/Cyclin T1 in human Mutu-3 cells assessed as effect on cp-pre-initiation complex assembly at -208 distal EBV genome region at 500 nM incubated for 2 hrs by CHIP assay
[23] = target: T1, CDK9/cyclin T1 (Homo sapiens); assay: Inhibition of CDK9/Cyclin T1 in human B cell transfected with EBV assessed as reduction in RNA pol II C-terminal domain phosphorylation on serine 5 at +75615 distal EBV genome region at 500 nM incubated for 2 hrs in presence of beta-estradiol by CHIP assay
[24] = target: T1, CDK9/cyclin T1 (Homo sapiens); assay: Inhibition of CDK9/Cyclin T1 in human Mutu-3 cells assessed as reduction in BRD4 at +1564 distal EBV genome region at 500 nM incubated for 2 hrs by CHIP assay
[25] = target: T1, CDK9/cyclin T1 (Homo sapiens); assay: Inhibition of CDK9/Cyclin T1 in human B cell transfected with EBV assessed as reduction in RNA pol II C-terminal domain phosphorylation on serine 5 at +48 distal EBV genome region at 500 nM incubated for 2 hrs in presence of beta-estradiol by CHIP assay
[26] = target: T1, CDK9/cyclin T1 (Homo sapiens); assay: Inhibition of CDK9/Cyclin T1 in human Mutu-3 cells assessed as reduction in RNA pol II C-terminal domain phosphorylation on serine 5 at +38828 distal EBV genome region at 500 nM incubated for 2 hrs by CHIP assay
[27] = target: T1, CDK9/cyclin T1 (Homo sapiens); assay: Inhibition of CDK9/Cyclin T1 in human Mutu-3 cells assessed as decrease in Cp-initiated LMP1 transcription at 25 to 50 uM incubated for 24 hrs by Q-PCR analysis; details: dose 25-50 µM; outline: as §1
[28] = target: T1, CDK9/cyclin T1 (Homo sapiens); assay: Inhibition of CDK9/Cyclin T1 in human Mutu-3 cells assessed as reduction in BRD4 at -317 distal EBV genome region at 500 nM incubated for 2 hrs by CHIP assay
[29] = target: T1, CDK9/cyclin T1 (Homo sapiens); assay: Inhibition of CDK9/Cyclin T1 in human B cell transfected with EBV assessed as reduction in RNA pol II C-terminal domain phosphorylation on serine 5 at +295 distal EBV genome region at 500 nM incubated for 2 hrs in presence of beta-estradiol by CHIP assay
[30] = target: T1, CDK9/cyclin T1 (Homo sapiens); assay: Inhibition of CDK9/Cyclin T1 in human Mutu-3 cells assessed as reduction in RNA pol II C-terminal domain phosphorylation on serine 5 at +38667 distal EBV genome region at 500 nM incubated for 2 hrs by CHIP assay
[31] = target: T1, CDK9/cyclin T1 (Homo sapiens); assay: Inhibition of CDK9/Cyclin T1 in human Mutu-3 cells assessed as reduction in H4 histone acetylation at +34 distal EBV genome region at 500 nM incubated for 2 hrs by CHIP assay
[32] = target: T1, CDK9/cyclin T1 (Homo sapiens); assay: Inhibition of CDK9/Cyclin T1 in human Mutu-3 cells assessed as reduction in RNA pol II C-terminal domain phosphorylation on serine 5 at -208 distal EBV genome region at 500 nM incubated for 2 hrs by CHIP assay
[33] = target: T1, CDK9/cyclin T1 (Homo sapiens); assay: Inhibition of CDK9/Cyclin T1 in human Mutu-3 cells assessed as reduction in H4 histone acetylation at +1564 distal EBV genome region at 500 nM incubated for 2 hrs by CHIP assay
[34] = target: T1, CDK9/cyclin T1 (Homo sapiens); assay: Inhibition of CDK9/Cyclin T1 in human Mutu-3 cells assessed as reduction in H3 histone acetylation at +2238 distal EBV genome region at 500 nM incubated for 2 hrs by CHIP assay
[35] = target: T1, CDK9/cyclin T1 (Homo sapiens); assay: Inhibition of CDK9/Cyclin T1 in human Mutu-3 cells assessed as reduction in H3 histone acetylation at +574 distal EBV genome region at 500 nM incubated for 2 hrs by CHIP assay
[36] = target: T1, CDK9/cyclin T1 (Homo sapiens); assay: Inhibition of CDK9/Cyclin T1 in human Mutu-3 cells assessed as reduction in H4 histone acetylation at -317 distal EBV genome region at 500 nM incubated for 2 hrs by CHIP assay
[37] = target: T1, CDK9/cyclin T1 (Homo sapiens); assay: Inhibition of CDK9/Cyclin T1 in human Mutu-3 cells assessed as effect on cp-pre-initiation complex assembly at +38667 distal EBV genome region at 500 nM incubated for 2 hrs by CHIP assay
[38] = target: T1, CDK9/cyclin T1 (Homo sapiens); assay: Inhibition of CDK9/Cyclin T1 in human Mutu-3 cells assessed as decrease in Cp-initiated EBNA 2 transcription at 25 to 50 uM incubated for 24 hrs by Q-PCR analysis; details: dose 25-50 µM; outline: as §1
[39] = target: T1, CDK9/cyclin T1 (Homo sapiens); assay: Inhibition of CDK9/Cyclin T1 in human B cell transfected with EBV assessed as reduction in RNA pol II C-terminal domain phosphorylation on serine 5 at -208 distal EBV genome region at 500 nM incubated for 2 hrs in presence of beta-estradiol by CHIP assay
[40] = target: T1, CDK9/cyclin T1 (Homo sapiens); assay: Inhibition of CDK9/Cyclin T1 in human B cell transfected with EBV assessed as reduction in RNA pol II C-terminal domain phosphorylation on serine 5 at +50024 distal EBV genome region at 500 nM incubated for 2 hrs in presence of beta-estradiol by CHIP assay
[41] = target: T1, CDK9/cyclin T1 (Homo sapiens); assay: Inhibition of CDK9/Cyclin T1 in human Mutu-3 cells assessed as reduction in RNA pol II C-terminal domain phosphorylation on serine 5 at W repeat EBV genome region at 500 nM incubated for 2 hrs by CHIP assay

OC[C@H]1O[C@@H](n2cnc3cc(Cl)c(Cl)cc32)[C@H](O)[C@@H]1O
inhibition [1]: Active | inhibition [2]: Active | inhibition [3]: Active | inhibition [4]: Active | inhibition [5]: inactive | inhibition [6]: Active | inhibition [7]: Active | inhibition [8]: Active | inhibition [9]: Active | inhibition [10]: Active | inhibition [11]: Active | inhibition [12]: Active | fold change (FC) [13]: 2 | inhibition [14]: inactive | inhibition [15]: Active | fold change (FC) [16]: 2 | inhibition [17]: inactive | inhibition [18]: Active | inhibition [19]: inactive | inhibition [20]: Active | inhibition [21]: Active | inhibition [22]: inactive | inhibition [23]: Active | inhibition [24]: Active | inhibition [25]: Active | inhibition [26]: Active | inhibition [27]: inactive | inhibition [28]: Active | inhibition [29]: Active | inhibition [30]: Active | inhibition [31]: Active | inhibition [32]: Active | inhibition [33]: Active | inhibition [34]: Active | inhibition [35]: Active | inhibition [36]: Active | inhibition [37]: inactive | inhibition [38]: Active | inhibition [39]: Active | inhibition [40]: Active | inhibition [41]: Active
